Test results reported in ChEMBL document CHEMBL4043244, “Diverse amide analogs of sulindac for cancer treatment and prevention” (Bioorg Med Chem Lett, 2017).

Key:
[1] = Growth inhibition of mouse CPC300 cells after 72 hrs by CellTiter-Glo reagent based assay; format: functional, cell-based
[2] = system: REH; assay: Growth inhibition of human REH cells after 72 hrs by CellTiter-Glo reagent based assay; format: functional, cell-based; conditions: reh
[3] = system: PC-3; assay: Growth inhibition of human PC3 cells after 72 hrs by CellTiter-Glo reagent based assay; format: functional; conditions: PC-3, 72 h
How it was run: (§1)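 Cancer cell lines (PC3 prostate, HT29 colorectal carcinoma, MDA-MB-231 breast) were screened by quantitative high-throughput screening in whole cells, and CC50 values were derived.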

[4] = system: Jurkat E6.1; assay: Growth inhibition of human Jurkat E6-1 cells after 72 hrs by CellTiter-Glo reagent based assay; format: functional, cell-based; conditions: jurkat e6.1
[5] = system: Raji; assay: Growth inhibition of human Raji cells after 72 hrs by CellTiter-Glo reagent based assay; format: functional, cell-based
[6] = system: MDA-MB-231; assay: Growth inhibition of human MDA-MB-231 cells after 72 hrs by CellTiter-Glo reagent based assay; format: functional; conditions: MDA-MB-231, 72 h; how it was run: as §1
[7] = system: BJ; assay: Growth inhibition of human BJ cells after 72 hrs by CellTiter-Glo reagent based assay; format: cell-based
How it was run: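 Normal human foreskin fibroblast (BJ) counter-screen for cytotoxicity, with drug tested at 10 μM.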

[8] = system: HT-29; assay: Growth inhibition of human HT-29 cells after 72 hrs by CellTiter-Glo reagent based assay; format: functional; conditions: HT-29, 72 h; how it was run: as §1
[9] = system: 697; assay: Growth inhibition of human 697 cells after 72 hrs by CellTiter-Glo reagent based assay; format: functional, cell-based; conditions: 697
[10] = Growth inhibition of human NALM16 cells after 72 hrs by CellTiter-Glo reagent based assay; format: functional, cell-based
[11] = Mus musculus, CPC300, 72 h, read-out: EC50
[12] = Homo sapiens, NALM16, 72 h, read-out: EC50

For `CSc1ccc(/C=C2/C(C)=C(CC(=O)N3CCN(c4ccncc4)CC3)c3cc(F)ccc32)cc1`, the EC50 [1, 11] was 50 µM, the EC50 [2] was “Not Active” and the CC50 [3] was 2.76 µM. For the same molecule, the EC50 [4] was “Not Active”, the EC50 ([5]; raji) was “Not Active” and the CC50 [6] was 3.08 µM. For the same molecule, the EC50 [7] was over 7.57 µM, the CC50 [8] was 1130 nM and the EC50 [9] was “Not Active”. The EC50 ([10]; nalm16) was “Not Active”.

For `CSc1ccc(/C=C2/C(C)=C(CC(=O)NCCN(C)C)c3cc(F)ccc32)cc1`, the EC50 ([1]; cpc300) was “Not Active”, the EC50 [2] was “Not Active” and the CC50 [3] was 3.12 µM. For the same molecule, the EC50 [4] was “Not Active”, the EC50 ([5]; raji) was “Not Active” and the CC50 [6] was 2.67 µM. The EC50 [7] was over 7.57 µM, the CC50 [8] was 650 nM and the EC50 [9] was “Not Active”. The EC50 ([10]; nalm16) was “Not Active”.

In the case of `CSc1ccc(/C=C2/C(C)=C(CC(=O)N(C)CCN(C)C)c3cc(F)ccc32)cc1`, the EC50 ([1]; cpc300) is reported as “Not Active”, the EC50 [2] is reported as “Not Active” and the CC50 [3] is reported as 5.63 µM. For the same molecule, the EC50 [4] was “Not Active”, the EC50 ([5]; Homo sapiens, Raji, 72 h, read-out: EC50) was 830 nM and the CC50 [6] was 3.98 µM. The EC50 [7] was over 7.57 µM, the CC50 [8] was 1830 nM and the EC50 [9] was “Not Active”. The EC50 [10, 12] was 71 nM.

With `CSc1ccc(/C=C2/C(C)=C(CC(=O)N3CCN(CCN(C)C)CC3)c3cc(F)ccc32)cc1` the EC50 [1, 11] was 27 µM, the EC50 [2] was “Not Active” and the CC50 [3] was 6.23 µM. The EC50 [4] was “Not Active”, the EC50 ([5]; raji) was “Not Active” and the CC50 [6] was 4.05 µM. The EC50 [7] was over 7.57 µM, the CC50 [8] was 2170 nM and the EC50 [9] was “Not Active”. The EC50 [10, 12] was 1900 nM.
